Screens deposited in PubChem BioAssay by The Scripps Research Institute Molecular Screening Center.
The list is not random: actives were taken first. Their share in the collection is about 4.3%.
STAT3 inh – IL-6 driven STAT3 reporter inhibitors, primary screen, U3A cells, luciferase, luminescence, MLSCN library | IL-6 STAT3-luciferase reporter; host cell line lacks STAT1 | inhibition, % at 5.5 µM | 190,000 tested, 0.89% active | AID 862, 2007;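 active = inhibition above the mean inhibition across all screened compounds plus 3 SD, cut at about 44% in these data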;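 note: 0% = DMSO only wells and 100% = 100 µM nifuroxazide control wells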
STAT1 act – STAT1 signaling activators, primary screen, cell-based, HTS, luciferase reporter | NIH 3T3 STAT1-luciferase reporter, IFN-gamma, luminescence; 100% = IFN-gamma alone, no compound | activation (% of control), % at 5.5 µM | 200,000 tested, 2.6% active | AID 932, 2007;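 active = activation above the screen-wide mean activation plus 3 SD, cut at about 130% in these data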;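 note: raw ratio to IFN-gamma control signal so 100% means no change and 0% no light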
STAT1 inh – STAT1 signaling inhibitors, primary screen, cell-based, HTS, luciferase reporter | NIH 3T3 STAT1-luciferase reporter, IFN-gamma, luminescence | inhibition, % at 5.5 µM | 200,000 tested, 0.35% active | AID 920, 2007;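 active = inhibition above a set limit, the mean inhibition across all tested compounds plus 3 SD, cut at about 34% in these data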;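 note: 0% = IFN-gamma with DMSO and 100% = IFN-gamma with 300 µM nifuroxazide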
STAT3 act – IL-6 driven STAT3 reporter potentiators, primary screen, U3A cells, luciferase, luminescence, MLSCN library; IL-6 STAT3-luciferase reporter; 100% = signal with IL-6 EC80 alone; activation (% of control), % at 5.6 µM; 190,000 tested, 0.91% active; AID 871, 2007;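 active = activation above the screen-wide mean of compound activation plus 3 SD, cut at about 130% in these data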;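 note: 0% = background luminescence of wells with medium and substrate only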
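Detection: reporter luminescence signal / Assay system: STAT1-lacking human U3A cells, STAT3 luciferase reporter / Incubation: compound pre-incubation 1 h before IL-6, then 6 h stimulation at 37 °C / Control set: IL-6-only high control / Read-out: % activation relative to IL-6 control / Probe or stimulus: Interleukin-6, 33 ng/mL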
Numbers without * were called inactive.

SMILES | STAT3 inh | STAT1 act | STAT1 inh | STAT3 act
Cc1nn(Cc2ccc(Cl)cc2)c(C)c1NC(=O)c1cc(-c2ccco2)on1 | 24 | 94 | 6 | 83
COc1ccc(C2=NN(S(C)(=O)=O)C(c3cccs3)C2)cc1 (centres undefined) | -14 | 143* | -48 | 119
O=C(N/N=C/C(Br)=C/c1ccccc1)c1cccs1 | 15 | 148* | -55 | 90
CCCN1C=CC(=C2C(=O)c3ccccc3C2=O)C=C1 | 113* | 15 | 92* | 9
O=C(CN1CCCCCC1)Nc1ccccc1F | 9 | 101 | -1 | 96
Cc1c(/C(O)=C2/C(=O)C(=O)N(CCN3CCOCC3)C2c2ccccn2)cnn1-c1ccccc1 (centres undefined) | 88* | 17 | 90* | 25
CCC(C)/C(C)=N/NC(=O)c1ccc(COc2ccc(Cl)c(C)c2)cc1 (centres undefined) | -14 | 130* | -34 | 114
CCCc1ccc(OCc2ccc(C(=O)Nc3cccc(C)n3)o2)c(OC)c1 | 8 | 138* | -43 | 99
Cc1[nH]c2ccccc2c1CC(=O)O | -34 | 99 | 1 | 133*
CCN1CCN(c2ccc(NC(=O)c3cccc(F)c3)cc2Cl)CC1 | -9 | 136* | -41 | 112
O=C1C2C3C=CC(C3)C2C(=O)N1c1ccc(-c2nc3ccccc3o2)cc1 (centres undefined) | 2 | 143* | -47 | 102
O=C(CSc1ccsc1[N+](=O)[O-])NCCc1ccc(Cl)cc1 | 0 | 95 | 3 | 109
O=C(O)CN(C1CCCCC1)S(=O)(=O)c1ccc(F)cc1 | -3 | 98 | 1 | 105
Cc1ccc(-n2nnnc2-c2nc3ccccc3s2)cc1 | -5 | 104 | -5 | 102
COc1cccc(Nc2nc(N)nc(-c3oc4ccccc4c3C)n2)c1 | -24 | 134* | -38 | 123
CCN1C=CC(=C2C(=O)c3ccccc3C2=O)C=C1 | 109* | 20 | 88* | 12
CCN1C(=O)C(F)(CC)C(=O)c2ccccc21 (centres undefined) | 8 | 98 | 3 | 97
Brc1ccc(-c2csc(N3CCc4ccccc4C3)n2)cc1 | -4 | 101 | -1 | 108
Cc1ccc2nc(C)cc(C(=O)N3CCCC(CO)(Cc4ccccc4C)C3)c2c1 (centres undefined) | -4 | 93 | 8 | 104
CC1=C(C(=O)OCC2CCCO2)C(c2ccc(Cl)c(Cl)c2)NC(=O)N1 (centres undefined) | 8 | 96 | 2 | 99
Cc1ccsc1/C=C1\CCC(C2CCCC2)C1=O (centres undefined) | 24 | 140* | -45 | 82
COc1ccc(NC(=O)C(CC(C)C)NC(=O)C2CCCCC2)c(OC)c1 (centres undefined) | 8 | 100 | 0 | 104
Cc1nonc1C(=O)N/N=C/c1cc2c(cc1Br)OCO2 | -33 | 119 | -22 | 133*
COc1ccccc1-c1nc2s/c(=C\c3cccs3)c(=O)n2n1 | -10 | 101 | 0 | 115
CN(c1nc(-c2ccc(Br)cc2)cs1)C1CCS(=O)(=O)C1 (centres undefined) | 14 | 130* | -32 | 94
SMILES | STAT3 inh | STAT1 act | STAT1 inh | STAT3 act
Cc1ccc(/C=N/c2sc3c(c2C#N)CCC3)s1 | 35 | 150* | -55 | 74
C=CCn1c(C)c(C(C)=O)c(N2CCN(C(c3ccccc3)c3ccccc3)CC2)nc1=S | 12 | 107 | -5 | 94
CCOC(=O)c1c(C)[nH]c(C(=O)COC(=O)CNC(=O)c2ccccc2Cl)c1C | -15 | 132* | -36 | 111
Cn1c(-c2ccccc2)cc2c3no[n+]([O-])c3ccc21 | 6 | 130* | -34 | 103
Cc1cccc(/C(N)=N/OC(=O)c2ccc3c(c2)OCO3)c1 | 33 | 145* | -50 | 71
O/N=C1\CC/C(=N\O)c2nn(-c3ccccc3Cl)nc21 | 7 | 103 | -3 | 97
N/C(=N\OC(=O)COc1ccc2ccccc2c1Br)c1ccccn1 | 6 | 139* | -42 | 100
O=[N+]([O-])c1ccc(CSc2nc3ccccc3[nH]2)cc1 | -3 | 141* | -45 | 98
CC(C)CN(C(=O)CSc1nn(-c2ccc(Cl)cc2)c(=S)s1)C1CCS(=O)(=O)C1 (centres undefined) | -7 | 92 | 10 | 103
COc1ccc(CCNC(=O)C2CCCN(c3ncccn3)C2)cc1 (centres undefined) | 15 | 97 | 1 | 92
Cc1occc1C(=O)Nc1nccs1 | 8 | 95 | 6 | 96
